Screening data from PubChem BioAssay.
A selection: hits, their analogues and other compounds. The true share with any hit is near 1.4%.
PLC-gamma1 inh: PLC-gamma1 enzyme inhibitors, primary screen, biochemical, fluorescence, purified enzyme; 1-phosphatidylinositol 4,5-bisphosphate phosphodiesterase gamma-1 (Homo sapiens), P19174; fluorogenic substrate; inhibition, % at 12.2 µM; actives 0.84% (n = 370,000); in the data active = inhibition above about 9.5%
PLC-beta3 inh: human PLC-beta3 inhibitors, primary screen, biochemical, fluorescence; 1-phosphatidylinositol 4,5-bisphosphate phosphodiesterase beta-3 (Homo sapiens), Q01970; Purified PLC-beta3, fluorogenic substrate; inhibition, % at 12.2 µM; actives 0.18% (n = 370,000); AID 720704, 2013; in the data active = inhibition above about 11%;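 also: 0% = median of compound wells on plate and 100% = full blocker control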
Target sequence (Q01970 whole entry, looked up): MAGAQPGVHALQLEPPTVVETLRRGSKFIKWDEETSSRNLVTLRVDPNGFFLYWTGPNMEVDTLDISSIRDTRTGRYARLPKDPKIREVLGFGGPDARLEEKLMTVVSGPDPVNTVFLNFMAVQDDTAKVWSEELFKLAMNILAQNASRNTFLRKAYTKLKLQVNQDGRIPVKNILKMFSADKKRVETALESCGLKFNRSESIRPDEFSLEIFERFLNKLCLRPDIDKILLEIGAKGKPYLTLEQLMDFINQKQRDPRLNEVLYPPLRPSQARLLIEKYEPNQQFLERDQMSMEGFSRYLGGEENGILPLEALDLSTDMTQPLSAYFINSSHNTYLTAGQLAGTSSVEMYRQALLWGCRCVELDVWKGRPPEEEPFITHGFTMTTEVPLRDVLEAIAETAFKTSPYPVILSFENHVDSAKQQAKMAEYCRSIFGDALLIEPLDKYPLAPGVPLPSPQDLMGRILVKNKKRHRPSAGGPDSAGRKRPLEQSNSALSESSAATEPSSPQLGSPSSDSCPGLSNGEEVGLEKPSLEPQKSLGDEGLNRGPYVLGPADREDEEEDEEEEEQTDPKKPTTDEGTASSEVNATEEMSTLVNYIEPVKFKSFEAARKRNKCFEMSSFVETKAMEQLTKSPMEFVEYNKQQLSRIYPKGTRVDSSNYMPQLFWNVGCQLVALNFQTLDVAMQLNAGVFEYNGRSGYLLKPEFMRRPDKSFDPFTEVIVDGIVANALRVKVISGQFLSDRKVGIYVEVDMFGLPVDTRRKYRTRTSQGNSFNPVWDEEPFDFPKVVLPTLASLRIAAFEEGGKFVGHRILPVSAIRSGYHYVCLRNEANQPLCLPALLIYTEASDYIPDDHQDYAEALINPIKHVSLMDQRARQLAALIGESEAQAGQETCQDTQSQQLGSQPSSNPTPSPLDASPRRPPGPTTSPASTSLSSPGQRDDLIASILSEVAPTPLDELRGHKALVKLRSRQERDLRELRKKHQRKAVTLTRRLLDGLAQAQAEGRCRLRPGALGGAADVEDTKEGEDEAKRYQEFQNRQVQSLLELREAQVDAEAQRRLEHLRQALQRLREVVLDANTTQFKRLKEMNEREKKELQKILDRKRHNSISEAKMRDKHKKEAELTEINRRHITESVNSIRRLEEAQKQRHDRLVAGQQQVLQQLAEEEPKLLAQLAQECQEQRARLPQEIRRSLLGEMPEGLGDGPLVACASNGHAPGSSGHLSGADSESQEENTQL
DDE Tn7 FP inh: inhibitors of Tn7 peptide binding to fibrin DD(E), primary screen, biochemical, fluorescence polarization, human fibrin, Tn7 probe; inhibition, % at 8.3 µM; AID 720508, 2013; FP displacement of FITC-Tn7 peptide from fibrin DD(E); 0% = median of compound wells per plate; actives 0.13% (n = 370,000);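 active = inhibition above the mean of compounds falling within the control limits plus 3 SD of them, cut at about 14% in these data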;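 also: 0% = plate median of compound wells and 100% = 10 µM Aha-Tn7 peptide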
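Test system: human clot-derived fibrin DD(E) complex / Quantity: 2 µM final DD(E) protein / Incubation: 10 min plus 3 h, room temperature / Measured by: fluorescence polarization / Benchmarks: high control of 10 µM Aha-Tn7 peptide / Replicates: singlicate testing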
DDE Tn6 FP inh: inhibitors of Tn6 peptide binding to fibrin DD(E), primary screen, biochemical, fluorescence polarization, human fibrin, Tn6 probe. actives 0.21% (n = 370,000). Fibrinogen beta chain (Homo sapiens), P02675. Fibrin DD(E) TRITC-Tn6 fluorescence polarization displacement. inhibition, % at 8.3 µM;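 active = inhibition above a per-campaign cutoff: mean of compounds within control limits plus 3 SD, cut at about 15% in these data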;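 also: 0% = median of all compound wells on the plate and 100% = blocking peptide control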
FID counter: compounds displacing fluorescent DNA intercalator, primary screen, artefact control for HCV NS3 helicase inhibitor project, biochemical, FID fluorescence; DNA fluorescent intercalator displacement; inhibition, % at 7.9 µM; actives 0.17% (n = 290,000); in the data active = inhibition above about 37%;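 also: 0% = vehicle and 100% = reference compound; higher means more ethidium bromide displaced from hairpin DNA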
Tn7 DDE conf: inhibitors of Tn7 peptide binding to fibrin DD(E), confirmation, biochemical, fluorescence polarization, human fibrin, Tn7 probe | shares compounds with DDE Tn7 FP inh | FP displacement of TRITC-Tn7 peptide from DD(E); 0% set at plate's compound-well median | inhibition, % at 8.3 µM | actives 5% (n = 460);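 active = inhibition above the campaign cutoff, the mean of compounds within control limits plus 3 SD, cut at about 14% in these data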;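 also: 100% = median FP of high control wells holding Aha-Tn7 inhibitor peptide; displacers lower polarization since freed probe rises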
DDE Tn7 FP ctr: counter-screen hit for Tn7 peptide-fibrin DD(E) binding disruption; shares compounds with DDE Tn7 FP inh; TRITC-Tn7 probe displacement, fluorescence polarization; inhibition, % at 8.3 µM; actives 3% (n = 460); AID 720633;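 active = inhibition above the cutoff, the mean of compounds lying between the control bounds plus 3 SD of those compounds, cut at about 17% in these data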;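 also: 0% = median of compound sample wells and 100% = excess unlabeled Aha-Tn7 peptide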
Tn6 DDE ctr: DD(E)-Tn6 binding inhibition, counter-screen | shares compounds with DDE Tn6 FP inh | Fibrin DD(E), TRITC-Tn6 fluorescence polarization displacement; 0% = median of compound wells, not DMSO | inhibition, % at 8.3 µM | actives 2% (n = 680);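 active = inhibition above the mean of test compounds lying between the control limits plus 3 SD of those, cut at about 14% in these data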;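 also: 0% = median of compound wells and 100% = wells with Aha-Tn7 blocking peptide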
Tn6 DDE conf: inhibitors of Tn6 peptide binding to fibrin DD(E), confirmation, biochemical, fluorescence polarization, human fibrin, Tn6 probe. shares compounds with DDE Tn6 FP inh. actives 10% (n = 680). FP displacement of TRITC-Tn6 peptide from DD(E); 0% = per-plate median of test wells. AID 720631, 2013. inhibition, % at 8.3 µM;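 active = inhibition above the mean of compounds lying within the control limits plus 3 SD, cut at about 16% in these data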;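 also: 100% = high control wells holding a competing inhibitor peptide at 10 µM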
Numbers without * were called inactive; i = inactive; . = no result given.

SMILES	PLC-gamma1 inh	PLC-beta3 inh	DDE Tn7 FP inh	DDE Tn6 FP inh	FID counter	others
CCCc1nc2ccccc2c(=O)n1-c1ccccc1OC	3	3	1	-3	-11
CCOC(=O)[C@]12Cc3c(cc(OC)c(OC)c3OC)[C@H]1N(C)C(=O)c1cc(OC)ccc12	-2	-1	15*	2	.	Tn7 DDE conf=11;DDE Tn7 FP ctr=6
O=[N+]([O-])c1cc(S(=O)(=O)c2ccc(O)c([N+](=O)[O-])c2)ccc1O	35*	8	6	2	-2
COc1c2c(cc3c1OCO3)CCN(C)C2	-1	-1	-9	-5	.
COC(=O)C1=C(c2ccc(OCc3ccccc3)cc2)C[C@@H]2CC[C@H]1N2C	4	4	4	-3	.
O=c1[nH]c(=S)n(C2CC2)c(O)c1C=Nc1cccc(C(F)(F)F)c1	-2	-3	14*	2	0	Tn7 DDE conf=-5;DDE Tn7 FP ctr=-14
CC(=O)c1ccc2c(c1)C1C(Cl)C(Sc3ccccc3[N+](=O)[O-])CC1C(C(=O)O)N2 (configuration not stated)	1	-4	-8	0	-3
O=[N+]([O-])c1ccc(N2CCNCC2)cc1N1CCCCCC1	8	8	0	-11	12
CCC(=O)OC1(c2ccccc2)C(C)CN(C)CC1C (configuration not stated)	-2	-5	-6	-3	4
CCCCOc1nc2ccccc2c(=O)n1-c1ccccc1	-3	0	15*	4	-17	Tn7 DDE conf=6;DDE Tn7 FP ctr=-3
O=C1C2CCCN2C(c2cccc(Cl)c2)N1c1ccccn1 (configuration not stated)	0	0	5	-1	38*
COc1ccc2[nH]c(C)c(CCNCc3cccnc3)c2c1	-134	-165	18*	6	.	Tn7 DDE conf=6;DDE Tn7 FP ctr=-3
COc1cc2c(cc1O)C[C@H]1NCCc3cc4c(c-2c31)OCO4	-15	-24	-4	-1	38*
CCn1nc(/C=C/c2ccccc2)nc2c(=O)n(C)c(=O)nc1-2	43*	-9	-3	-6	0
O=C(CNC(=O)c1ccccc1Cl)Nc1ccc(Br)cc1C(=O)c1ccccc1	2	1	3	-1	-19
Cc1cccc(Cn2cc(C=O)c3ccccc32)c1	-2	-5	3	-1	-26
CCOc1cc(CNCCc2c[nH]c3ccccc23)cc(Cl)c1OCC	12*	12*	-15	-6	11
CCCCCCC[n+]1ccc(-c2cc[n+](CCCCCCC)cc2)cc1	1	0	1	-9	55*
CN1CCC(N(C)c2nc(-c3ccccc3)nc3ccccc23)CC1	-13	-21	2	-5	63*
CN(C)c1ccc(/C=C/C=C/c2sc3ccccc3[n+]2C)cc1	-8	-17	-4	14	8
COC(=O)C1=C(c2ccc(OCc3ccccc3)c(F)c2)C[C@@H]2CC[C@H]1N2C	13*	6	-2	-4	.
O=c1c2ccccc2nc(-c2ccccc2)n1-c1nccs1	-9	-4	3	2	-14
Clc1ccc2[nH]c3c(c2c1)CCNC3	3	-4	2	0	12
COc1ccc2[nH]cc(CCNCc3cccnc3)c2c1	-3	-4	-1	-9	6
COc1cc2c(cc1OC)-c1c3c(cc4c1[C@@H](C2)N(C)CC4)OCO3	-92	-97	-7	-4	67*
SMILES	PLC-gamma1 inh	PLC-beta3 inh	DDE Tn7 FP inh	DDE Tn6 FP inh	FID counter	others
CC[n+]1c(/C=C/C=C/c2ccc(N(C)C)cc2)sc2ccccc21	-6	-20	-2	73*	3
COc1ccc(-n2c(/C=C/c3ccc(O)cc3)nc3ccccc3c2=O)cc1	-343	-399	1	-6	-21
Cn1c(O)c(C(=Nc2ccccc2)SCc2ccccc2Cl)c(=O)n(C)c1=O	-1	-4	1	-6	-2
COc1cc2c(cc1OC)-c1c(OC)c(OC)cc3c1C(C2)N(C)CC3 (configuration not stated)	-82	-107	2	-10	24
Cc1nc2ccccc2c(=O)n1-c1cccnc1	0	1	4	-2	3
CC[n+]1c(-c2ccccc2)c2cc(N)ccc2c2ccc(N)cc21	-60	-78	6	56*	.
CC1=NCCc2c1[nH]c1cc(O)ccc21	i	i	76*	1	.	Tn7 DDE conf=35*;DDE Tn7 FP ctr=-3
Cc1sc2ncnc(N3CCC(C(=O)Nc4ccc(C#N)c(Cl)c4)CC3)c2c1C	-37	-37	-3	-3	.
COC(=O)C1=C(c2ccc(S(C)(=O)=O)cc2)C[C@@H]2CC[C@H]1N2C(=O)NCC1CC1	0	1	-3	6	.
COc1ccc2c3c([nH]c2c1)C(C)=NCC3	i	i	-3	-1	6
CCCCCCCSc1cc(OC)c(CCNC)cc1OC	6	3	-4	-9	21
COC1C(C)OC(OC2CC(C)(O)Cc3cc4c(c(O)c32)C(=O)c2c(O)cc3c(c2C4=O)OC2OC3(C)C(O)C(N(C)C)C2O)C(OC)C1(C)OC (configuration not stated)	-90	-111	14*	88*	.	Tn7 DDE conf=-19;DDE Tn7 FP ctr=54*;Tn6 DDE ctr=-19;Tn6 DDE conf=54*
O=C(O)c1cccc2c1NC(C(=O)O)C1CC(Sc3ccccc3[N+](=O)[O-])C(Cl)C21 (configuration not stated)	19*	-2	-2	-3	-1
Cc1cc(N=Nc2ccccc2C)ccc1N	9.6*	1	-2	2	.
CCCCC12CNCC(C)(CNC1)C2=O	0	1	17*	-3	0	Tn7 DDE conf=-8;DDE Tn7 FP ctr=-13
COc1ccccc1-n1c(-c2ccccc2Cl)nc2ccccc2c1=O	0	-6	16*	-1	-26	Tn7 DDE conf=7;DDE Tn7 FP ctr=8
